Screening results (PubChem)
The list is not random: actives were taken first. Their share in the collection is about 1.7%.
STEP block: blocks human striatal-enriched tyrosine phosphatase; inhibition, % at 20 µM; recombinant STEP, OMFP fluorogenic substrate, fluorescence; actives 0.25% (n = 360,000); AID 588621; P54829;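 active = inhibition at 20 µM, scaled per plate between control wells, above about 37%, limit read from the data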
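System: STEP (striatal-enriched tyrosine phosphatase) enzyme, cell-free; medium: Bis-Tris pH 6.0 buffer with DTT, detergent; dosing: 20 µM, 1% DMSO; times: reaction 20 min, ambient temperature; detection: fluorescence, 480/540 nm; read-out basis: normalized % inhibition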
SUMO1 PPI mod: alters human SUMO1 binding to SIM partners; actives 0.33% (n = 360,000); AID 602429; inhibition, % at 20 µM; P63165; SUMO1 binding to a labelled peptide, TR-FRET, 1 h; in the data active = inhibition above about 37%
Target sequence (P63165 whole entry, looked up): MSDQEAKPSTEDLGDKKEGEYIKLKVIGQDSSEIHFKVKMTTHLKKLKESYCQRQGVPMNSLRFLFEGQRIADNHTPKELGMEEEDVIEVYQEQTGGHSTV
Scp1 inh: Scp-1 (human) phosphatase inhibition; Recombinant Scp1, phosphopeptide, malachite green phosphate absorbance; inhibition, % at 20 µM; actives 0.88% (n = 340,000); AID 493091;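 active = inhibition above about 50% at 20 µM, limit read from the data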
Target sequence (Q9GZU7 76-261 limits assumed): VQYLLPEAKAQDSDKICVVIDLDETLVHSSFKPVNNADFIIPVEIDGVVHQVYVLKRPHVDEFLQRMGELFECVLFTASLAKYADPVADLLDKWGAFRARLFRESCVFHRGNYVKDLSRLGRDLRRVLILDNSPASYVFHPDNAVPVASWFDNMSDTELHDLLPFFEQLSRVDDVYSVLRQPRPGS
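Test system: SCP-1 phosphatase catalytic domain, residues 76-261 | Compound dosing: One concentration, 20 µM, with 1.0% DMSO | Schedule: 45 min room-temperature reaction, 5 min colour, 30 min stabiliser | Detection: Absorbance at 630 nm | Read-out basis: % inhibition of SCP-1 phosphate liberation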
LMPTP inh: blocks human LMPTP phosphatase | P24666 | recombinant LMPTP-A, OMFP fluorogenic substrate, fluorescence intensity | inhibition, % at 20 µM | actives 0.22% (n = 360,000);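 active = compounds that cut the enzyme signal by at least half of the control window in the single-dose screen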
Target sequence (P24666 whole entry, looked up): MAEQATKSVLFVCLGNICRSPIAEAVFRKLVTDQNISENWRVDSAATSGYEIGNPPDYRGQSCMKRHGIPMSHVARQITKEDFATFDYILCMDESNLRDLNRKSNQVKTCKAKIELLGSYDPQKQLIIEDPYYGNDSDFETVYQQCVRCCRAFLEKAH
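Test system – LMPTP-A enzyme · Amount – LMPTP-A at 0.625 nM final in the reaction · Buffer or medium – Bis-Tris pH 6.0, DTT, detergent · Reagent – OMFP 400 µM · Doses – single 20 µM dose · Schedule – reaction 50 min, room temperature, dark · Detection – fluorescence intensity of OMFP turnover product · Evaluation – percent inhibition versus substrate-only and uninhibited controls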
DNMT1 block: blocks human DNA methyltransferase DNMT1. DNMT1 molecular beacon, Hinp1I cleavage, fluorescence. inhibition (reported as % activation of signal), % at 10 µM. actives 0.83% (n = 360,000). AID 588458; in the data active = inhibition above about 50%
STEP inh conf: STEP (human) phosphatase inhibition, single concentration confirmation. AID 623866. actives 32% (n = 520). shares compounds with STEP block. inhibition, % at 20 µM. recombinant STEP, OMFP fluorogenic substrate, fluorescence; call rule not given here
Each line names hits and unclear results; the compound was inactive in the other large screens (follow-up assays come after a bar, where shown).

CS/C(=N\S(=O)(=O)c1cccs1)Nc1ccc(F)cc1	none
COc1ccc(Br)cc1/C=C/C(=O)NC(=S)Nc1ccc(Cl)c(C(=O)O)c1	STEP block 62 | STEP inh conf inactive
O=C(N/N=C/c1ccc(OC(=O)c2cccc(F)c2)cc1)c1cccnc1	STEP block 98, LMPTP inh 57 | STEP inh conf inactive
O=C(N/N=C/c1ccc(OC(=O)c2ccco2)cc1)c1ccncc1	none
C=CCOc1ccc(/C=C/C(=O)OCC(=O)Nc2c(C)n(C)n(-c3ccccc3)c2=O)cc1	none
CCOc1ccc(C(C)=O)cc1CN1C(=O)c2ccccc2S1(=O)=O	none
COc1cccc(-c2cnc(C(O)c3ccc(F)cc3C)[nH]2)c1 (stereo unspecified)	none (no result: Scp1 inh)
CC(C)c1ccc(NC(=O)C2Cc3c(-c4cccc(F)c4)ccnc3O2)cc1 (stereo unspecified)	none (no result: Scp1 inh)
O=C(NCc1ccco1)/C(=C\c1ccc(F)cc1)NC(=O)c1ccco1	none
CCc1ccc(Nc2nc(N)nc(CSc3nc4ccccc4s3)n2)cc1	STEP block 43.4 | STEP inh conf inactive
CCN(CC)CCn1c(NS(=O)(=O)c2ccc(Cl)cc2)nc2ccccc21	none
O=C(COC(=O)CCNS(=O)(=O)c1ccccc1)NC(=O)Cc1ccccc1	none
COc1ccc(CCNC(=O)c2ccc(NC(=O)CC3SC(N4CCCC4)=NC3=O)cc2)cc1 (stereo unspecified)	none
COc1cc(/C=C/C(=O)c2ccc3c(c2)OCO3)cc(Cl)c1O	none
CC(C)N(C)CCOC(=O)c1ccccc1Br	STEP block 77.9 | STEP inh conf inactive
C[C@H]1CN([C@@H](C)CO)C(=O)CCCn2nncc2CO[C@H]1CN(C)C(=O)C1CC1	none (no result: Scp1 inh)
COc1ccc(C(=O)Nc2ccc(/C(C)=N/NC(=O)c3ccncc3)cc2)cc1	STEP block 82, LMPTP inh 54 (no result: Scp1 inh) | STEP inh conf inactive
Cc1cc(O)c(-c2cc(C(=O)Nc3cccnc3)[nH]n2)cc1C	none
CCSC1=N/C(=C\c2ccc3c(c2)OCO3)C(=O)S1	none
CC(C)(C)n1nnnc1C(c1ccccc1)N1CCN(C(=O)C2CCCO2)CC1 (stereo unspecified)	none (no result: STEP block, Scp1 inh, DNMT1 block)
Cc1cccc(C)c1NC(=O)C(c1ccnc2ccccc12)n1c(=O)c(-c2ccccc2)nc2ccccc21 (stereo unspecified)	none (no result: STEP block, Scp1 inh, DNMT1 block)
O=C(NCc1ccccc1OC(F)(F)F)C1CCC(=O)N(Cc2cccc(F)c2)C1 (stereo unspecified)	none
Cc1csc(=O)n1CC(=O)OCC(=O)Nc1cc([N+](=O)[O-])ccc1Cl	none
Cc1ccc(C(=O)N/C(=C\c2ccccc2)C(=O)OCc2ccccc2)cc1	STEP block 60.1 | STEP inh conf inactive
CCCCCC(=O)Nc1nc(C)c(-c2csc(Nc3cc(OC)ccc3OC)n2)s1	none
CCCCC(=O)Nc1ccc2c(c1)nc(CCN1CCOCC1)n2C	STEP block 46 | STEP inh conf inactive
Cn1cc(CC(=O)Nc2cccc(C#N)c2)c2ccccc21	STEP block 45.5 | STEP inh conf 29.9
Cc1ccc2nc(Nc3ccc(F)cc3)c3nncn3c2c1	STEP block 45 | STEP inh conf inactive
O=C(OCc1ccccc1)N1CCc2ccccc21	none
CCN1C(=O)Cc2cc(S(=O)(=O)NCCc3ccccc3)ccc21	none
O=C1[C@@H]2[C@@H]3C[C@@H]([C@H]4ON=C(c5ccc(Cl)cc5)[C@@H]34)[C@@H]2C(=O)N1c1ccc2c(c1)OCO2	STEP block 46 | STEP inh conf inactive
OCCN1CCN(C(=S)c2ccc(Cl)c(Cl)c2)CC1	STEP block 90 | STEP inh conf 60
Cc1ccccc1N1CCN(C(=S)c2ccc(-c3cccc([N+](=O)[O-])c3)o2)CC1	STEP block 44.3 | STEP inh conf 25.9
CCc1ccc(NC(=O)Cc2cn(C)c3ccccc23)cc1	STEP block 44.5 | STEP inh conf 47.6
CCNc1nc(NCC)nc(NC(N)=S)n1	none
O=C(NC1CCCCCC1)C(=S)NC1CCCCC1	STEP block 57 | STEP inh conf 31
COCCN(C(=S)Nc1c(C)cc(C)cc1C)C(C)c1cccnc1 (stereo unspecified)	STEP block 50 | STEP inh conf 21
CC(C)Oc1ccc(OCCCN2CCCCCC2)cc1	STEP block 53 | STEP inh conf inactive
COc1ccc(/C=C(/NC(=O)c2ccc(C)cc2)C(=O)NCc2ccncc2)cc1	none
CCNc1nc(NC(N)=S)nc(NC(C)(C)C)n1	STEP block 37 | STEP inh conf inactive
C=C(C)COc1ccc2c(CC)cc(=O)oc2c1	STEP block 118 | STEP inh conf inactive
COc1cccc(NC(=O)C2(C)CCN2C(=O)Cc2cccc3ccccc23)c1 (stereo unspecified)	none (no result: Scp1 inh)
N#C/C(=C/c1ccc(OCc2ccc(C(=O)O)cc2)c(Br)c1)c1cccc(F)c1	STEP block 94, Scp1 inh 50, LMPTP inh 86, DNMT1 block 93 | STEP inh conf inactive
O=C1C(=O)N(CCCO)C(c2ccc(Br)cc2)/C1=C(\O)c1ccc(Br)cc1 (stereo unspecified)	STEP block 41.3 | STEP inh conf 37.6
Cc1nn2c(CN(C(=O)COc3ccccc3)c3ccccc3)nnc2c2ccccc12	STEP block 121.7 | STEP inh conf inactive
CC(=O)Oc1ccc(/C=C(\NC(=O)c2ccco2)C(=O)NCc2ccco2)cc1	none
O=C(CCN1CCC(c2ccc(Cl)s2)=N1)c1ccc(Cl)s1	STEP block 58 | STEP inh conf inactive
O=C(/C=C/c1ccco1)NCC(=O)N/N=C/c1ccc(Cl)cc1	none
NC(=O)CSc1nc2cc(S(=O)(=O)N3CCOCC3)ccc2o1	STEP block 56 | STEP inh conf inactive
CC(=NNC(=S)N1CCCC1)c1ccccn1	none (no result: Scp1 inh)
CC(=NNC(=S)N1CC2CCC(CC2)C1)c1cccc(C)n1	STEP block 59 | STEP inh conf active
O=C(CSS(=O)(=O)O)N1CCN(C(=O)c2ccoc2)CC1	STEP block 77.3 | STEP inh conf inactive
O=C(O)C(O)c1ccccc1 (stereo unspecified)	none
Cc1ccc(C)c(CC(=O)N2CCCC(c3cc(C(=O)NCc4cccnc4)no3)C2)c1 (stereo unspecified)	none (no result: Scp1 inh)
COc1ccc(CNS(=O)(=O)c2ccc3c(c2)NC(=O)C(C)S3)cc1 (stereo unspecified)	none
CNS(=O)(=O)c1cccc(C(=O)NCC(C)(C)N2CCCCC2)c1	none
Cc1n[nH]c(=O)nc1NCc1ccc(Cl)cc1	STEP block 39 | STEP inh conf inactive
COc1ccc(NC(=O)c2cc(=O)c3ccccc3o2)cc1Cl	STEP block 41.8 | STEP inh conf 27.8
Cn1c(NNC(=O)c2ccc(C(C)(C)C)cc2)cc(=O)n(C)c1=O	none
CN1CCN(C(=S)C(=O)Nc2ccccc2)CC1	STEP block 41 | STEP inh conf inactive
S=C1NC2=C(CCCC2=C2SCCS2)C(c2ccccc2)N1 (stereo unspecified)	STEP block 70 | STEP inh conf 60
